Several values for one entry are separate records, joined by “and”; a condition that tells them apart may be missing. Equal values may be shown once.
Tests used:
[1] = test system: SpyCatcher003; experiment: Isothermal titration calorimetry; assay type: binding, Streptococcus pyogenes; details: PBS pH 7.4, 25 °C
[2] = target: SpyCatcher002-555; experiment: FRET or BRET
[3] = target: SpyCatcher003; experiment: SPR
[4] = target: SpyCatcher003-555; experiment: FRET or BRET
[5] = target: SpyCatcher003; experiment: covalent reaction followed by SDS/PAGE with Coomassie staining
[6] = target: SpyCatcher003-sfGFP; experiment: covalent reaction
[7] = test system: SpyCatcher003-sfGFP; experiment: Comparison of stages of SpyTag development; assay type: biochemical; details: 10 nM each, 10 min, SPG buffer pH 7.0 + 0.2% BSA, 25 °C; n = 3
[8] = test system: SpyCatcher002-555; experiment: Stopped-flow FRET kinetics; assay type: binding, Streptococcus pyogenes; details: PBS pH 7.4, 25 °C; mean ± 1 SD, n = 4
In short: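 Stopped-flow fluorescence with 1:1 mixing at 25 °C in PBS pH 7.4, excitation 480 nm, emission through a 515-nm long-pass filter. The SpyTag variant-mClover3 was at 100 nM final against pseudo-first-order SpyCatcher variant-555 at 400 to 1,000 nM. kon came from a linear fit of the first-phase kobs against SpyCatcher variant concentration.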

[9] = test system: SpyCatcher002-sfGFP; details: cited from earlier work

Q: Which “affinity by ITC” value [1] does the source give for RGVPHIVMVAAYKRYK [SpyTag003 DA-MBP] here?
A: too tight to measure by ITC

Q: Which kon [2] does the source give for SpyTag002-mClover3 (peptide) here?
A: 420000 M⁻¹ s⁻¹

Q: For SpyTag003 DA-MBP (peptide), which Kd [3] is on record?
A: 21 nM

Q: What does the source list for SpyTag003 DA-mClover3 (peptide)?
A: dissociation rate constant, first phase of the chase (90% of signal change) [4]: 0.009 s⁻¹; dissociation rate constant, second phase of the chase (10% of signal change) [4]: 0.002 s⁻¹; estimated Kd of one version of the complex (dissociation rate constant / kon) [4]: 3 nM and 13 nM; kobs2 (second phase) [4]: 0.08 s⁻¹; kobs3 (third phase) [4]: 0.004 s⁻¹; kon [4]: 680000 M⁻¹ s⁻¹

Q: Which decrease in donor (mClover3) peak fluorescence intensity [4] does the source give for SpyTag003-mClover3 (peptide) here?
A: 35%

Q: What about the kobs1 (first phase, 500 nM SpyCatcher003-555) [4] of the same substance?
A: 0.54 s⁻¹

Q: What about the kobs2 (second phase, 500 nM SpyCatcher003-555) [4] of the same substance?
A: 0.016 s⁻¹

Q: What about the kobs3 (third phase, 500 nM SpyCatcher003-555) [4] of the same substance?
A: 0.004 s⁻¹

Q: What about the koff [4] of the same substance?
A: 0.26 s⁻¹

Q: And the kon [4]?
A: 620000 M⁻¹ s⁻¹

Q: Which percent completion of the covalent reaction (SpyCatcher003 in excess) [5] does the source give for “SpyTag003-maltose binding protein (MBP) (peptide)” here?
A: > 99%

Q: What about the percent completion of the covalent reaction (SpyTag003 in excess) [5] of the same substance?
A: > 99%

Q: And the percent completion of the covalent reaction (10 nM each, 15 min) [6]?
A: > 90%

Q: For VPHIVMVDAYKRYK [SpyTag002 T112H], which “effect of Tag mutation on reaction rate” value [7] is on record?
A: enhanced reaction rate

Q: Which results are given for VPTIVMVDAYKRYK [SpyTag002]?
A: association rate constant (kon) [8]: 4.2 ± 0.5 × 10^5 M^−1 s^−1; improvement of rate of reaction over SpyTag/SpyCatcher ([9]; by phage display selection, SpyTag002 and SpyCatcher002): > 12 fold; second-order rate constant, SpyTag002/SpyCatcher002 ([9]; previously shown): 20000 M⁻¹ s⁻¹

From PMC6936558 (Proceedings of the National Academy of Sciences of the …, 2019)
